Assay results collected from several papers.
Lines come from different studies, so protocols differ.
Observed: enzyme activity
Action: inhibitor
MTOR: Serine/threonine-protein kinase mTOR (MTOR, Homo sapiens, UniProt P42345)
YCK2: Serine/threonine protein kinase YCK2 (YCK2, Candida albicans, UniProt A0A1D8PKB4)
CA2: Carbonic anhydrase 2 (CA2, Bos taurus, UniProt P00921)
CDK6 with cyclin D3: Cyclin-dependent kinase 6, with cyclin D3 (CDK6, Homo sapiens, UniProt Q00534)
EGFR: Epidermal growth factor receptor (EGFR, Homo sapiens, UniProt P00533)

Structure (SMILES)	target	assay	IC50
C[C@H]1COCCN1c1nc(N2CCOC[C@@H]2C)c2ccc(-c3cccc(C(=O)NCCOCCOCCOCCONC(=O)c4ccc(F)c(F)c4Nc4ccc(I)cc4F)c3)nc2n1	MTOR	FRET	330 nM
COc1ccc(N2CCN(Cc3cn4c(-c5ccc(Br)cc5)nnc4s3)CC2)cc1	Ferroptosis suppressor protein 1 (AIFM2, Homo sapiens, UniProt Q9BRQ8, S364A/T363A)	absorbance	61 nM
c1ccc(-c2[nH]ccc2-c2ccnc3ccccc23)nc1	YCK2	ADP detection	4900 nM
O=C1C[C@@H](c2ccc(O)cc2)Oc2cc(O)cc(O)c21	CA2	absorbance	68900 nM
c1ccc(-c2n[nH]cc2-c2ccncc2)nc1	YCK2	ADP detection	520 nM
CNS(=O)(=O)c1ccc(Nc2ncc(C(F)(F)F)c(N3CCC[C@](C)(O)C3)n2)c(C)c1	CDK6 with cyclin D3	radiometric	3550 nM
O=C(/C=C/c1ccc(F)cc1)c1nc2ccccc2n1Cc1cn([C@@H]2O[C@H](CO)[C@H](O)[C@H](O)[C@H]2O)nn1	EGFR	–	69 nM
c1coc(-c2n[nH]cc2-c2ccnc3ccccc23)c1	YCK2	ADP detection	830 nM
CCCCCCCCCCCC[N+]1(C)CCOCC1	EGFR	ELISA	1350 nM
Nc1cnccc1Nc1ccc(Cl)c(Cl)c1	SMUG1 (Homo sapiens, UniProt Q53HV7)	–	> 100000 nM
N=C(N)c1ccc(OCCCCCOc2ccc(C(=N)N)cc2)cc1	Neutrophil elastase (ELANE, Homo sapiens, UniProt P08246)	absorbance	> 100000 nM
NS(=O)(=O)c1ccc(-n2nc(C(=O)NN=Cc3ccc(O)cc3)cc2-c2ccccc2)cc1	Serine/threonine-protein kinase B-raf (BRAF, Homo sapiens, UniProt P15056, V600E)	–	18500 nM
CNS(=O)(=O)c1ccc(Nc2ncc3cc(Cl)c(=O)n(C4CCCC4)c3n2)c(C)c1	CDK6 with cyclin D3	radiometric	62 nM
CNC(c1ccccc1)c1c(N)[nH]c(=O)[nH]c1=O (centres unmarked)	EGFR	–	4600 nM
N#Cc1ccc(NC(=O)Nc2ccccc2)cc1	SRSF protein kinase 3 (SRPK3, Homo sapiens, UniProt Q9UPE1)	FRET	5700 nM
CCCCNC(c1ccccc1)c1c(N)[nH]c(=O)[nH]c1=O (centres unmarked)	EGFR	–	988 nM
COc1ccc(-c2ccc3c(N4CCOC[C@@H]4C)nc(N4CCOC[C@@H]4C)nc3n2)cc1COC(=O)CCOCCOCCOCCONC(=O)c1ccc(F)c(F)c1Nc1ccc(I)cc1F	MTOR	FRET	40.5 nM
CNS(=O)(=O)c1ccc(Nc2ncc(C(F)(F)F)c([C@H]3CC[C@](C)(O)CC3)n2)c(C)c1	CDK6 with cyclin D3	radiometric	715 nM
COc1cc(-c2[nH]c(=S)nc3nc(Nc4ccc(S(N)(=O)=O)cc4)sc23)ccc1O	CA2	absorbance	79.5 nM
Cc1cc(O)c(-c2ccc([C@@H](C)CN(C)C)cc2)c2c1[nH]c(=O)c1sccc12	Cyclin-dependent kinase 6, with cyclin D1 (CDK6, Homo sapiens, UniProt Q00534)	–	> 1000 nM
O=C(/C=C/c1ccc(F)cc1)c1nc2ccccc2n1Cc1cn([C@@H]2OC[C@@H](O)[C@H](O)[C@H]2O)nn1	EGFR	–	75 nM
Cc1cc(S(=O)(=O)NCCO[C@H]2CC[C@H](CN3CCC(c4ccn5c(N6CCC(=O)NC6=O)cnc5c4)CC3)CC2)ccc1Nc1ncc2cc(Cl)c(=O)n(C3CCCC3)c2n1	CDK6 with cyclin D3	radiometric	153 nM
O=C1C(=O)N(CCn2ncc3c(=O)[nH]cnc32)c2ccc(Cl)cc21	CDK6 with cyclin D3	ADP detection	603 nM
